Reference: PMC6139073 (Cancer research, 2018)

Columns and labels:
[1] = single agent; cited from earlier work
[2] = in vivo; cited from earlier work
FZD1/2 = FZD1/2 immunohistochemistry; format: in vivo, human; details: run-in and concurrent arms combined; H-score over 50 positive
In short: (§1)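 Tumour biopsies from the expansion cohort (20 patients with metastatic irinotecan- and oxaliplatin-refractory CRC on MEK inhibitor plus Wnt-modulator combination); two core biopsies per patient, taken pre- and post-treatment. IHC with hematoxylin counterstain; brown membrane/cytoplasmic staining was scored positive. H-score (0–300) was derived from the proportion and intensity of stained tumour cells in the predominant compartment. Values over 50 were positive, and results were summarised descriptively.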

[3] = in vivo; cited from earlier work; remark: listed apart in the source
[4] = Plasma pharmacokinetics in patients; format: in vivo, human
p-ERK = p-ERK immunohistochemistry; format: in vivo, human; details: run-in and concurrent arms combined; H-score over 50 positive
In short: as §1

[5] = tested on: advanced BRAF V600E or V600K mutated melanoma; details: single agent, cited from earlier work

Compound | Recommended Phase II Dose (RP2D) [1] | Visual changes, patients [2] | dose limiting toxicity [2] | patients positive for FZD1/2 post-treatment (FZD1/2) | mean half-life (t½) [3] | difference in pharmacokinetics of selumetinib given alone versus with CsA ([4]; day -7 vs C1D1) | Cmax ([4]; human, plasma, oral) | Cmax ([4]; human, plasma, oral, 75 mg) | half-life ([4]; human, plasma, oral, 75 mg) | patients positive for p-ERK post-treatment (p-ERK) | median progression-free survival ([5]; vs 1.5 in comparator, p < 0.001) | 6-month survival rate ([5]; vs 67% in comparator)
Cn1cnc2c(F)c(Nc3ccc(Br)cc3Cl)c(C(=O)NOCCO)cc21 [selumetinib] | 100 mg BID | 12% | grade 3 acneiform rash and pleural effusion | 11 out of 15 | 5 to 8 h | no substantial difference | 1250 ng/mL | 1550 ng/mL | 6.4 h | 14 out of 15 |  | 
CC(=O)Nc1cccc(-n2c(=O)n(C3CC3)c(=O)c3c(Nc4ccc(I)cc4F)n(C)c(=O)c(C)c32)c1 [trametinib] |  |  |  |  |  |  |  |  |  |  | 4.8 mos | 81%
